What was measured:
Type in all cases: functional
Mus musculus [1] = test: Antiinflammatory activity against carrageenan-induced paw edema in C57BL/6 mouse assessed as increase in paw volume at 100 mg/kg, po administered 1 hr before carrageenan challenge measured 4 hrs after carrageenan challenge relative to control
Outline: (§1)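 Male C57BL/6 mice dosed orally at 100 mg/kg as a suspension in 5% carboxymethylcellulose 1 h before challenge. 0.05 ml of 1% w/v carrageenan in 0.9% sterile saline injected subcutaneously into right hind paw plantar region under light anaesthesia. Paw volume by digital plethysmometry immediately and 4 h later. Percent inhibition ± SEM vs vehicle group; diclofenac sodium 100 mg/kg p.o. as standard.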

Mus musculus [2] = test: Antiinflammatory activity against carrageenan-induced paw edema in C57BL/6 mouse assessed as inhibition of paw edema at 100 mg/kg, po administered 1 hr before carrageenan challenge measured 4 hrs after carrageenan challenge relative to control; outline: as §1
Mus musculus [3] = test: Analgesic activity in C57BL/6 mouse assessed as decrease in acetic acid-induced writhing at 100 mg/kg, po administered 1 hr before acetic acid challenge measured during 30 mins of acetic acid challenge relative to control; design: scale not given: the % may be the effect or the level left
Outline: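 Male C57BL/6 mice given 100 mg/kg orally (suspension in 5% carboxymethylcellulose) 1 h before i.p. injection of 0.25 ml 0.6% v/v acetic acid. Writhes counted over 30 min after injection. Percent inhibition calculated against mean writhing count of the control group; diclofenac sodium 100 mg/kg p.o. as standard.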

With `CC(=O)Nc1ccc(Cc2noc(CCC(=O)O)n2)cc1` as the compound, how does the Activity (Mus musculus [1]) read?
Its Activity is 18%.

What about the inhibition in vivo at 100 mg/kg (Mus musculus [2]) of the same compound?
The inhibition in vivo at 100 mg/kg was 75.3%.

What about the Activity (Mus musculus [3]) of the same compound?
The Activity was 46.43%.

Which Activity (Mus musculus [1]) does the source give for `CC(=O)Nc1ccc(Cc2noc(CCC(=O)Nc3ccc(F)cc3F)n2)cc1` here?
The Activity was 34%.

What about the inhibition in vivo at 100 mg/kg (Mus musculus [2]) of the same compound?
Its inhibition in vivo at 100 mg/kg is 52%.

And the Activity (Mus musculus [3])?
The Activity was -0.6%.

Which Activity (Mus musculus [1]) does the source give for `COc1ccc(NC(=O)CCc2nc(Cc3ccc(NC(C)=O)cc3)no2)cc1` here?
The Activity was 37%.

What about the inhibition in vivo at 100 mg/kg (Mus musculus [2]) of the same compound?
The inhibition in vivo at 100 mg/kg was 49.3%.

What about the Activity (Mus musculus [3]) of the same compound?
The Activity was 67.26%.

With `CC(=O)Nc1ccc(Cc2noc(CCC(=O)Nc3ccccc3F)n2)cc1` as the compound, how does the Activity (Mus musculus [1]) read?
Its Activity is 24%.

And the inhibition in vivo at 100 mg/kg (Mus musculus [2])?
The inhibition in vivo at 100 mg/kg was 67.1%.

And the Activity (Mus musculus [3])?
Its Activity is -23.21%.

What does the source list for `CC(=O)Nc1ccc(Cc2noc(CCC(=O)Nc3ccccc3)n2)cc1`?
Activity (Mus musculus [1]): 48%; inhibition in vivo at 100 mg/kg (Mus musculus [2]): 34.2%; Activity (Mus musculus [3]): -13.1%

With `COc1cccc(NC(=O)CCc2nc(Cc3ccc(NC(C)=O)cc3)no2)c1` as the compound, how does the Activity (Mus musculus [1]) read?
Its Activity is 47%.

What about the inhibition in vivo at 100 mg/kg (Mus musculus [2]) of the same compound?
The inhibition in vivo at 100 mg/kg was 35.6%.

What about the Activity (Mus musculus [3]) of the same compound?
The Activity was -7.14%.

What does the source list for `C#Cc1cccc(NC(=O)CCc2nc(Cc3ccc(NC(C)=O)cc3)no2)c1`?
Activity (Mus musculus [1]): 11%; inhibition in vivo at 100 mg/kg (Mus musculus [2]): 84.9%; Activity (Mus musculus [3]): 61.31%

Which Activity (Mus musculus [1]) does the source give for `CC(=O)Nc1ccc(Cc2noc(CCC(=O)Nc3cccnc3)n2)cc1` here?
The Activity was 9%.

What about the inhibition in vivo at 100 mg/kg (Mus musculus [2]) of the same compound?
The inhibition in vivo at 100 mg/kg was 87.7%.

And the Activity (Mus musculus [3])?
Its Activity is 80.95%.

For `COc1ccccc1NC(=O)CCc1nc(Cc2ccc(NC(C)=O)cc2)no1`, which Activity (Mus musculus [1]) is on record?
Its Activity is 9%.

And the inhibition in vivo at 100 mg/kg (Mus musculus [2])?
The inhibition in vivo at 100 mg/kg was 87.7%.

What about the Activity (Mus musculus [3]) of the same compound?
The Activity was 73.81%.

`CC(=O)Nc1ccc(Cc2noc(CCC(=O)NCc3ccccc3)n2)cc1` was tested. Which Activity (Mus musculus [1]) did it give?
The Activity was 17%.

What about the inhibition in vivo at 100 mg/kg (Mus musculus [2]) of the same compound?
The inhibition in vivo at 100 mg/kg was 76.7%.

And the Activity (Mus musculus [3])?
Its Activity is -0.6%.

Which Activity (Mus musculus [1]) does the source give for `COc1ccc(NC(=O)CCc2nc(Cc3ccc(NC(C)=O)cc3)no2)cc1F` here?
Its Activity is 29%.

What about the inhibition in vivo at 100 mg/kg (Mus musculus [2]) of the same compound?
Its inhibition in vivo at 100 mg/kg is 60.3%.

And the Activity (Mus musculus [3])?
The Activity was 36.9%.

How did the Activity (Mus musculus [1]) turn out when `CC(=O)Nc1ccc(Cc2noc(CCC(=O)Nc3cccc(C)c3)n2)cc1` was run?
The Activity was 61%.

What about the inhibition in vivo at 100 mg/kg (Mus musculus [2]) of the same compound?
Its inhibition in vivo at 100 mg/kg is 16.4%.

And the Activity (Mus musculus [3])?
The Activity was 67.26%.

Which Activity (Mus musculus [1]) does the source give for `CC(=O)Nc1ccc(Cc2noc(CCC(=O)Nc3ccc(F)cc3)n2)cc1` here?
Its Activity is 26%.

And the inhibition in vivo at 100 mg/kg (Mus musculus [2])?
The inhibition in vivo at 100 mg/kg was 64.4%.

What about the Activity (Mus musculus [3]) of the same compound?
The Activity was 67.86%.

How did the Activity (Mus musculus [1]) turn out when `CC(=O)Nc1ccc(Cc2noc(CCC(=O)Nc3ccc(C(F)(F)F)cc3)n2)cc1` was run?
The Activity was 46%.

And the inhibition in vivo at 100 mg/kg (Mus musculus [2])?
The inhibition in vivo at 100 mg/kg was 37%.

What about the Activity (Mus musculus [3]) of the same compound?
The Activity was 31.55%.

Which results are given for `COc1ccc(NC(=O)CCc2nc(Cc3ccc(NC(C)=O)cc3)no2)cc1OC`?
Activity (Mus musculus [1]): 3%; inhibition in vivo at 100 mg/kg (Mus musculus [2]): 95.9%; Activity (Mus musculus [3]): 80.36%

How did the Activity (Mus musculus [1]) turn out when `O=C([O-])Cc1ccccc1Nc1c(Cl)cccc1Cl.[Na+]` [DICLOFENAC SODIUM] was run?
The Activity was 36%.

What about the inhibition in vivo at 100 mg/kg (Mus musculus [2]) of the same compound?
Its inhibition in vivo at 100 mg/kg is 50.7%.

And the Activity (Mus musculus [3])?
The Activity was 77.38%.

From ChEMBL document CHEMBL1153886, “Synthesis, analgesic and anti-inflammatory activities of novel 3-(4-acetamido-benzyl)-5-substituted-1,2,4-oxadiazoles” (2009)
